# Measured values pooled from the literature.
# Target: Tyrosine-protein kinase Srms (SRMS, Homo sapiens, UniProt Q9H3Y6)
SMILES,read-out,method,tested at,remaining binding [%]
F[C@@H]1CCN(c2nccc(-c3cnn4ncccc34)n2)C1,binding,,1 µM,100
CN([C@@H]1CCc2c(CC(=O)O)c3ccccc3n2C1)S(=O)(=O)c1ccc(F)cc1,cell-free assay,competition with immobilised ligand,1 µM,81
N[C@@H]1CCN(c2nccc(-c3cnn4ncccc34)n2)C1,binding,,1 µM,100
CCOCCn1cc(C(=O)Nc2ccc(-n3nc(-c4cccnc4)cc3C(F)(F)F)cn2)ccc1=O,cell-free assay,competition with immobilised ligand,1 µM,79
CCN1CCN(Cc2ccc(C(=O)Nc3ccc(C)c(Oc4ccc5c(c4)CC(=O)N5)c3)cc2C(F)(F)F)CC1,binding,competition with immobilised ligand,1 µM,100
C=CC(=O)N1CCC(C(=O)NCC(=O)N2CCN(c3nc(-c4cnc(N)nc4C(F)F)nc(N4CCOCC4)n3)CC2)CC1,binding,competition with immobilised ligand,1 µM,72
Cc1cnn2ncc(-c3ccnc(N(C)C)n3)c2c1,binding,,1 µM,100
O=C(NS(=O)(=O)c1ccc(NCC2CCOCC2)c([N+](=O)[O-])c1)c1ccc(N2CCN(Cc3ccc(C(F)(F)F)cc3-c3ccc(Cl)cc3)CC2)cc1Oc1cnc2[nH]ccc2c1,cell-free assay,competition with immobilised ligand,1 µM,79
FC(F)(F)Oc1cccc(-c2cnc3ccc(-c4ccncc4)nn23)c1,cell-free assay,competition with immobilised ligand,5 µM,65
CSc1cccnc1N1CCN(Cc2nc3ccccc3[nH]2)CC1,cell-free assay,competition with immobilised ligand,1 µM,100
O=C(Nc1c[nH]nc1C(=O)NC1CCNCC1)c1cc(F)cc(F)c1,binding,competition with immobilised ligand,1 µM,84
c1cnn2ncc(-c3ccnc(N4CCC45COC5)n3)c2c1,binding,,1 µM,70
O=C(NCCCN1CCOCC1)c1ccc(Nc2nccc(-c3cc4ccccc4s3)n2)cc1,binding,competition with immobilised ligand,1 µM,100
CN(C)c1nccc(-c2cnn3ncccc23)n1,binding,,1 µM,64
O=C(c1ccc(Nc2nccc(-c3cc4ccccc4s3)n2)cc1)N1CCC(N2CCCC2)CC1,binding,competition with immobilised ligand,1 µM,73
CN(C)c1ncc(F)c(-c2cnn3ncccc23)n1,binding,,1 µM,81
O=C(NCCCN1CCOCC1)c1ccc(Nc2ncc(Cl)c(-c3ccc(Cl)s3)n2)cc1,binding,competition with immobilised ligand,1 µM,99
O=C(N1CCS(=O)(=O)CC1)N1C[C@H](c2ccc(OC(F)(F)F)cc2)C[C@H](c2nc(C3CC3)no2)C1,cell-free assay,competition with immobilised ligand,1 µM,100
Nc1ncc2c(n1)-c1c([nH]c3ccc(C#CC4CC4)cc13)CCCC2,binding,competition with immobilised ligand,1 µM,92
CNC(=O)[C@@H]1CC[C@@H](n2c(-c3ccc4cnccc4c3)nc3ccc(C(=O)NCc4cccc(C(N)=O)c4)cc32)C1,binding,competition with immobilised ligand,1 µM,97
CN(c1nccc(-c2cnn3ncccc23)n1)C1CC1,binding,,1 µM,100
N#CC1(c2ccccn2)CCN(Cc2cc(C(=O)N3CCCC3)c(=O)n3ccccc23)CC1,cell-free assay,competition with immobilised ligand,1 µM,100
